# Runt-SMMHC FRET – inhibitors of RUNX1 Runt–CBFb-SMMHC binding, primary screen, biochemical, FRET, Cerulean-Runt, Venus-CBFb-SMMHC, uHTS. Runt-related transcription factor 1 (Homo sapiens) + Core-binding factor subunit beta …. Cerulean-Runt/Venus-CBFb-SMMHC FRET ratio 530/480, 1 h. inhibition, % at 20 µM. 220,000 tested, 0.74% active;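 active = mean inhibition across duplicate retests at 20 µM reaching about 50%, limit read from the data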;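 also: inhibitors lower the FRET ratio by blocking Runt binding to CBFb-SMMHC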
# Target sequence (Q01196 whole entry, looked up): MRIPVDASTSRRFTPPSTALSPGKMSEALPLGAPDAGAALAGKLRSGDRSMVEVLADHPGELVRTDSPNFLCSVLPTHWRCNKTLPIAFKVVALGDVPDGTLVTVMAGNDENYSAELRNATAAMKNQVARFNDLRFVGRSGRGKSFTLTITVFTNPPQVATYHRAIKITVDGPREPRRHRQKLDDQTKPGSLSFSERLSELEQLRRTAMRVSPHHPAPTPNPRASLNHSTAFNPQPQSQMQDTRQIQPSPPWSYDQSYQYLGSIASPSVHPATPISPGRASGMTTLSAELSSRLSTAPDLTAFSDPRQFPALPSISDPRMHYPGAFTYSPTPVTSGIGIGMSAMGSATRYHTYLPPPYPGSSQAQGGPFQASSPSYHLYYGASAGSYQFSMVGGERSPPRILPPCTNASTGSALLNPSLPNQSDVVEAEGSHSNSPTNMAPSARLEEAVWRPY
# Target sequence (Q13951 whole entry, looked up): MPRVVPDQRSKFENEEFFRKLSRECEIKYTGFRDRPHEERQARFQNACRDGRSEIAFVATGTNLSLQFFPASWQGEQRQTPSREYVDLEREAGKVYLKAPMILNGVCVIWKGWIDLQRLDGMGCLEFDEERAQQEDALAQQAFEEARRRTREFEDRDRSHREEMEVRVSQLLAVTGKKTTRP
# Runt-CBFb FRET – inhibitors of RUNX1 Runt–CBFb binding, primary screen, biochemical, FRET, Cerulean-Runt, Venus-CBFb, uHTS; Cerulean-Runt/Venus-CBFb FRET ratio 530/480, 1 h; inhibition, % at 20 µM; 220,000 tested, 0.46% active; AID 1496, 2009;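 active = inhibition over about 50% at 20 µM in the single-dose screen, limit read from the data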
#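 test system = Cerulean-tagged RUNX1 Runt domain (FRET donor) fusion protein | reagent = Venus-CBFb binding partner, 100 nM | incubation = protein complex preformed 1 h, compound exposure 1 h, room temperature, dark | detection = FRET fluorescence | read-out basis = loss of energy transfer signal | controls = 5 µM unlabeled CBFb as full-inhibition high control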
# RanGTP-Imp inh – inhibitors of RanGTP-importin-beta interaction, primary screen, biochemical, FRET, CFP-Ran, YFP-importin-beta, homogeneous; Ran GTPase (GTP-bound) - importin-beta complex; cell-free CFP-Ran/YFP-importin-beta FRET ratio; inhibition, % (concentration not given with the values); 300,000 tested, 1.1% active; AID 2216, 2009;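 active = more than half of the replicate wells show a fall in the fluorescence ratio signal beyond about 16%, limit read from the data, passing the limit was not always enough; inconclusive = exactly half of the replicate wells pass the set limit; inactive = fewer than half of replicates pass the limit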
# Hck-Nef inh – inhibitors of Nef-activated human Hck kinase, primary screen, biochemical, Z-Lyte FRET, 384-well, Hck-YEEI | Tyrosine-protein kinase HCK (Homo sapiens), P08631 | Recombinant Hck-YEEI plus Nef, Z-Lyte FRET kinase assay | 220,000 tested, 0.68% active | inhibition, % at 20 µM;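 active = Hck-Nef kinase inhibition above about 50%, limit read from the data; inactive = inhibition below that limit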
# YIC FRET counter – YIC intramolecular FRET probe signal interference, dose response, counter-screen for RanGTP-importin-beta inhibitor project, biochemical, fluorescence FRET; 1,000 tested, 40% active; IC50, µM; shares compounds with RanGTP-Imp inh; Purified YIC probe, intramolecular FRET ratio YFP/CFP; AID 435026, 2010;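 active = fitted half-maximal inhibitory concentration no more than tenfold above the top dose tested; inconclusive = flat fit with 30 to 70% activity, or poor fit; inactive = half-maximal concentration beyond tenfold above the top dose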
# A number is an active result; n = inactive; u = inconclusive; x = not tested or not shown. In the library only some 1.7% were active in any assay of this set; here they are far more common.
SMILES,Runt-SMMHC FRET,Runt-CBFb FRET,RanGTP-Imp inh,Hck-Nef inh,YIC FRET counter
NC1=NC(c2ccccc2)N=C(Nc2ccccc2)N1 (centres undefined),n,n,n,n,x
COC(=O)C1=CN(Cc2ccccc2)C=C(C(=O)OC)C1c1cc(F)ccc1F,x,x,24,x,21
CCOC(=O)C1=C(C)NC2=C(C(=O)C(C(=O)OCC)C(c3ccccc3OC)C2)C1c1ccccn1 (centres undefined),83,n,18,n,23
O=C1CC(/C=C/c2ccco2)=Nc2ccccc2N1,n,n,24,n,n
Cc1ccccc1NC(=O)CN1C(=O)S/C(=C\c2ccc(-c3cccc(C(=O)O)c3C)o2)C1=O,n,n,n,n,x
Cc1cnc(=O)[nH]c1SCC(=O)c1ccc(F)cc1,x,x,16,x,n
C[C@]12CCC3C(CC=C4C[C@@H](O)CC[C@@]43C)C1CCC2[C@]1(C)CCC(=O)O1 (some centres undefined),n,n,n,n,x
N#CCC(=O)Nc1ccc(C(=O)Nc2cccc(S(N)(=O)=O)c2)cc1,n,n,n,n,x
Cc1ccc(-c2ccc(/C=C(\C#N)C(N)=S)n2C)cc1,n,n,31,n,n
O=C(Cc1c2ccccc2nc2ccccc12)c1ccccc1,115,126,22,n,n
Cc1c(-c2ccc(Cl)cc2)oc(=O)c2c(N)n(-c3ccccc3)nc12,n,n,n,n,x
N#CC1=C(N)OC2=C(CCc3ccccc32)C1c1ccccc1 (centres undefined),n,n,18,n,n
CC1CCN(c2nc3ccccc3nc2C(C#N)C(=O)OC2CCCCC2)CC1 (centres undefined),n,n,20,n,15
O=[N+]([O-])c1sccc1CS(=O)(=O)c1ccccc1,n,n,n,n,x
C=CCn1c(=O)c(C(=O)Nc2ccc(C)cc2)c(O)c2ccccc21,x,x,28,x,n
COC(=O)CCCC1=CC2=CC(=O)C(C)(OC(=O)c3cnc4ccccc4n3)C(=O)C2=CO1 (centres undefined),x,x,n,x,x
COc1ccc(NC(=S)NC2CC3CCCC(C2)N3C2CC2)cc1 (centres undefined),n,n,n,n,x
Cn1c(N)c(C(=O)COC(=O)[C@H](Cc2ccccc2)N2C(=O)c3ccccc3C2=O)c(=O)n(C)c1=O,n,n,n,n,x
COc1ccc(-c2ccc(-c3noc(C)n3)c(OC)n2)cc1,n,n,n,n,x
O=C(O)c1ccccc1-c1nc(-c2ccccc2)c(-c2ccccc2)[nH]1,n,n,n,n,x
CCOC(=O)c1c(NC(=O)CSc2nnc3c(n2)[nH]c2ccccc23)sc2c1CCN(C)C2,x,x,24,n,n
Cc1cc(Br)ccc1NC(=O)CN1C(=S)NC(C)(C)CC1C (centres undefined),n,n,n,n,x
CCCN1CCN(C(=O)Cn2nc(CC)n3c(cc4sccc43)c2=O)CC1,x,x,n,x,x
CC1Cc2cc(S(=O)(=O)NCc3ccccc3)ccc2N1C(=O)C1CC1 (centres undefined),x,x,18,x,n
O=C(c1ccc(Br)cc1)c1cc2ccc(O)cc2oc1=O,x,x,33,x,20
SMILES,Runt-SMMHC FRET,Runt-CBFb FRET,RanGTP-Imp inh,Hck-Nef inh,YIC FRET counter
COc1cccc(-c2cc(C(F)(F)F)c(C#N)c(=O)[nH]2)c1,n,n,n,n,x
Cc1ccc(OCc2nnc(SCC(=O)CC(=O)Nc3ccccc3)o2)cc1,n,n,27,n,n
Cc1ccc(CN2C(=O)N/C(=C\c3cccn3-c3cccc(C(=O)O)c3)C2=O)cc1,n,n,n,n,x
Cc1cc(C2C(C#N)=C(N)SC(N)=C2C#N)c(C)s1,n,n,34,n,n
Cc1ccc(-c2cn3nc(C)c(C)nc3n2)cc1,n,n,n,n,x
Cc1c(CC(=O)N2CCN(C(=O)C3COc4ccccc4O3)CC2)c(=O)oc2c(C)c(O)ccc12 (centres undefined),x,x,24,x,14
CSCC(C)N1CCC(N2CCC(C(=O)NCc3ccccn3)CC2)CC1 (centres undefined),x,x,19,x,n
Cc1c(CCC(=O)NCCCN2CCCC2=O)c(=O)oc2c(C)c(O)ccc12,x,x,33,x,16
COc1cc2c(cc1NC(=S)Nc1cccc3ccccc13)oc1ccccc12,n,n,18,n,n
C/C(N)=C(/C#N)C(=O)COC(=O)c1cc(-c2ccc(Br)cc2)nc2ccccc12,n,n,n,n,x
COC(=O)CCC(=O)OC1(C)C(=O)C=C2C=C(C3CC3)N(Cc3ccc(OC)cc3)C=C2C1=O (centres undefined),n,n,20,n,20
COc1ccccc1C#Cc1ccc2c(=O)c3ccccc3n(C)c2c1,x,x,40,x,0.72
Cc1oc2cc3oc(=O)c(CCC(=O)NC4CC4)c(C)c3cc2c1C,x,x,n,x,x
O=S(=O)(Nc1nnc(C2CCCCC2)s1)c1ccc(F)cc1,x,x,n,x,x
CO/N=C/c1ccc(OC)c(Oc2nc(OC)cc(OC)n2)c1,n,n,n,n,x
Cc1ccc(-c2nc3cc(C)ccc3o2)cc1,n,n,n,n,x
Cc1ccccc1-n1c(=O)cc(N2CC(C)OC(C)C2)[nH]c1=O (centres undefined),n,n,63,n,n
CCOC(=O)C1=C(C)NC2=C(C(=O)C(C(=O)OCC)C(c3ccc(OC)cc3)C2)C1c1ccccn1 (centres undefined),75,n,18,n,28
CCN(C(=O)COC(=O)c1ccc(Br)o1)C1CCCCC1,n,n,n,n,x
CC1(C(=O)O)C=CCN1C(=O)c1ccccc1 (centres undefined),n,n,19,n,n
COc1ccc(CCn2c(=N)c(C(=O)NCC3CCCO3)cc3c(=O)n4cccc(C)c4nc32)cc1 (centres undefined),x,x,29,x,14
Cc1c(CCC(=O)NC2CC2)c(=O)oc2c(C)c(O)ccc12,x,x,27,x,20
O=c1cc(N2CCC3(CC2)OCCO3)[nH]c(=O)n1-c1ccc(Br)cc1,n,n,17,n,n
c1ccc2c(c1)nc(NCC1CCCO1)c1nnnn12 (centres undefined),n,n,23,n,28
O=c1cc(CN2CCN(Cc3ccccc3)CC2)c2ccc(O)cc2o1,x,x,38,x,10
CC(=O)c1cc2c(cc1NC(=O)c1ccc(C)cc1)OCCO2,x,x,n,x,x
O=C(NC1CCCCCC1)c1ccc2nc3cc(Cl)ccc3c(=O)n2c1,n,n,n,n,x
Cc1cccc(-c2nn(-c3ccccc3)cc2C(=O)N(C)CC(=O)Nc2ccc(N3CCOCC3)cc2)c1,x,x,n,x,x

# Compound activity deposited in PubChem BioAssay by several laboratories.
